Tests used:
Vero [1] = test: (§1) Compound was tested for antiviral activity against Herpes simplex virus-2 (Strain G) in vero cells by plaque reduction assay.; format: functional; settings: Chlorocebus sabaeus, read-out: ED50 (the source's name)
Vero [2] = test: (§2) Compound was tested for antiviral activity against Herpes simplex virus-1 (Strain F) in vero cells by plaque reduction assay.; format: functional; settings: Chlorocebus sabaeus, read-out: ED50 (the source's name)
Vero [3] = test: as §1; format: functional, Chlorocebus sabaeus
Vero [4] = test: as §2; format: functional, Chlorocebus sabaeus
[5] = Theuraptic Index: ratio of ID 50 / ED 90 of compound against HSV 2; format: functional
Procedure, shortened: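 Index computed as cytotoxic ID50 over antiviral ED90. Antiviral activity was measured against HSV-2 (strain G) by plaque-reduction assay in Vero cells. Cytotoxicity was measured in rapidly dividing Vero cells.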

[6] = Theuraptic Index: ratio of ID 50 / ED 90 of compound against HSV 1; format: functional
Procedure, shortened: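 Index computed as cytotoxic ID50 over antiviral ED90. Antiviral activity was measured against HSV-1 (strain F) by plaque-reduction assay in Vero cells. Cytotoxicity was measured in rapidly dividing Vero cells.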

CCC(C)c1cn([C@@H]2O[C@H](CO)[C@@H](O)[C@@H]2F)c(=O)[nH]c1=O (some centres undefined)
EC50 (Vero [1]): > 400 µM
EC50 (Vero [2]): 15.6 µM
ED90 (Vero [3]): >400 µM
ED90 (Vero [4]): 305 µM

CCCCc1cn([C@@H]2O[C@H](CO)[C@@H](O)[C@@H]2F)c(=O)[nH]c1=O
EC50 (Vero [1]): 15.9 µM
EC50 (Vero [2]): 11.1 µM
TI [5]: > 20
ED90 (Vero [3]): 40.3 µM
ED90 (Vero [4]): 76 µM
TI [6]: > 11

C=CCc1cn([C@@H]2O[C@H](CO)[C@@H](O)[C@@H]2F)c(=O)[nH]c1=O
EC50 (Vero [1]): 6 µM
EC50 (Vero [2]): 3.3 µM
TI [5]: 52
ED90 (Vero [3]): 29.7 µM
ED90 (Vero [4]): 21.3 µM
TI [6]: 73

Cc1cn([C@@H]2O[C@H](CO)[C@@H](O)[C@@H]2F)c(=O)[nH]c1=O [5-METHYL-2'-FLUOROARAURACIL]
EC50 (Vero [1]): 0.023 µM
EC50 (Vero [2]): 0.018 µM
TI [5]: 31
ED90 (Vero [3]): 0.09 µM
ED90 (Vero [4]): 0.047 µM
TI [6]: 59

CCc1cn([C@@H]2O[C@H](CO)[C@@H](O)[C@@H]2F)c(=O)[nH]c1=O
EC50 (Vero [1]): 0.24 µM
EC50 (Vero [2]): 0.024 µM
TI [5]: 1770
ED90 (Vero [3]): 0.96 µM
ED90 (Vero [4]): 0.26 µM
TI [6]: 6540

CC(C)Cc1cn([C@@H]2O[C@H](CO)[C@@H](O)[C@@H]2F)c(=O)[nH]c1=O
EC50 (Vero [1]): 113 µM
EC50 (Vero [2]): 28.7 µM
ED90 (Vero [3]): 422 µM
ED90 (Vero [4]): 92.7 µM

CC(C)c1cn([C@@H]2O[C@H](CO)[C@@H](O)[C@@H]2F)c(=O)[nH]c1=O
EC50 (Vero [1]): 13 µM
EC50 (Vero [2]): 1 µM
TI [5]: > 11
ED90 (Vero [3]): 72.3 µM
ED90 (Vero [4]): 8.7 µM
TI [6]: > 92

CCCc1cn([C@@H]2O[C@H](CO)[C@@H](O)[C@@H]2F)c(=O)[nH]c1=O
EC50 (Vero [1]): 0.9 µM
EC50 (Vero [2]): 0.48 µM
TI [5]: 310
ED90 (Vero [3]): 7.58 µM
ED90 (Vero [4]): 4.27 µM
TI [6]: 551

From ChEMBL document CHEMBL1123204, “Nucleosides. 136. Synthesis and antiviral effects of several 1-(2-deoxy-2-fluoro-beta-D-arabinofuranosyl)-5-alkyluracils. Some structure-activity relationships” (J Med Chem, 1986)
